Source: ChEMBL document CHEMBL1139364, “Codrugs linking L-dopa and sulfur-containing antioxidants: new pharmacological tools against Parkinson's disease” (J Med Chem, 2009)
In brackets after ≈: the same amount, converted by molar mass. Activity calls are given as the source filed them. No cut-off for these calls is given here. Where a SMILES comes first, the peptide text is derived from it. [ ]: non-standard residue; d: D form. Dopa = N[C@@H](Cc1ccc(O)c(O)c1)C(=O)O

Assays:
[1] = Solubility at 50 mg in phosphate buffer at pH 1.3; assay type: physicochemical
Procedure, shortened: (§1)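 Solubility in water and in buffers at pH 1.3, 5.0 and 7.4 via shake-flask approach; concentration determined by HPLC with UV diode-array detection.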

[2] = Stability assessed as half life in hydrochloric acid buffer at pH 1.3; assay type: physicochemical
Procedure, shortened: (§2)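 Incubation at 37 °C in simulated gastric fluid (pH 1.3) or isotonic sodium phosphate buffer (pH 7.4); loss of parent monitored by HPLC UV-DAD; pseudo-first-order rate constants from slope of log residual compound vs time, giving half-life.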

[3] = test system: Rattus norvegicus; assay: Effect on behavioral changes in po dosed Wistar rat assessed as decrease in grooming activity after 1.5 hrs by open-field studies compared to L-dopa
[4] = Antioxidant activity against luminol-induced peroxide radicals by chemiluminescence assay; assay type: functional
Procedure, shortened: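 Chemiluminescence assay with luminol used to measure hydrogen peroxide level.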

[5] = test system: Rattus norvegicus; assay: Mean residence time in Sprague-Dawley rat assessed as L-dopa level at 0.332 mmol/kg, po; assay type: ADME, organism-based; settings: in vivo
Procedure, shortened: (§3)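 Male Sprague–Dawley rats dosed orally at 0.332 mmol/kg; plasma L-dopa followed over time; noncompartmental parameters (Cmax, Tmax, AUC, AUMC, MRT) derived from plasma concentration profiles; data mean ± SE.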

[6] = test system: Rattus norvegicus; assay: AUMC in Sprague-Dawley rat assessed as L-dopa level at 0.332 mmol/kg, po; assay type: ADME, organism-based; settings: in vivo; procedure, shortened: as §3
[7] = test system: Rattus norvegicus; assay: AUC in Sprague-Dawley rat assessed as L-dopa level at 0.332 mmol/kg, po; assay type: ADME, organism-based, Plasma; settings: in vivo; procedure, shortened: as §3
[8] = Lipophilicity, log P pf the compound at pH 7.4 by saturated shake-flask method; assay type: physicochemical; settings: buffer
Procedure, shortened: (§4)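 Partition between n-octanol and phosphate buffer pH 7.4 by saturated shake-flask method; compound concentration in phases measured by HPLC with UV diode-array detection.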

[9] = Solubility at 50 mg in phosphate buffer at pH 7.4; assay type: physicochemical; procedure, shortened: as §1
[10] = test system: Rattus norvegicus; assay: Effect on behavioral changes in po dosed Wistar rat assessed as decrease in spontaneous locomotory activity after 1.5 hrs by open-field studies compared to L-dopa
[11] = Partition coefficient, log K pf the compound; assay type: physicochemical; settings: octanol/water; procedure, shortened: as §4
[12] = Stability in rat plasma assessed as half life; assay type: ADME, cell-free
Procedure, shortened: (§5)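 Conversion to L-dopa at 37 °C in rat or human plasma diluted to 80% with isotonic sodium phosphate buffer pH 7.4; residual compound followed over time; pseudo-first-order constants from log residual vs time slope, giving half-life.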

[13] = test system: Rattus norvegicus; assay: Tmax in Sprague-Dawley rat assessed as L-dopa level at 0.332 mmol/kg, po; assay type: ADME, organism-based; settings: in vivo; procedure, shortened: as §3
[14] = test system: Rattus norvegicus; assay: Effect on behavioral changes in icv dosed Wistar rat assessed as decrease in rearing episodes after 1.5 hrs by open-field studies compared to L-dopa; assay type: functional, organism-based
[15] = Stability assessed as half life in isotonic sodium phosphate buffer at pH 7.4; assay type: physicochemical; procedure, shortened: as §2
[16] = Solubility at 50 mg in phosphate buffer at pH 5.0; assay type: physicochemical; procedure, shortened: as §1
[17] = test system: Rattus norvegicus; assay: Cmax in Sprague-Dawley rat assessed as L-dopa level at 0.332 mmol/kg, po; assay type: ADME, organism-based; design: dose 0.332 mmol/kg, route oral; settings: in vivo; procedure, shortened: as §3
[18] = Antioxidant activity against lucigenin-induced super oxide radicals by chemiluminescence assay; assay type: functional
Procedure, shortened: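 Chemiluminescence assay; superoxide anions generated by xanthine/xanthine oxidase system, signal amplified with lucigenin.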

[19] = Solubility in water; assay type: physicochemical; procedure, shortened: as §1
[20] = Stability in human plasma assessed as half life; assay type: ADME, cell-free; procedure, shortened: as §5
[21] = test system: Rattus norvegicus; assay: Effect on behavioral changes in icv dosed Wistar rat assessed as anxiety-like behavior by open-field studies; assay type: functional, organism-based
[22] = test system: Rattus norvegicus; assay: Sedative activity in icv dosed Wistar rat assessed as reduction of explorative activity; assay type: functional, organism-based
[23] = test system: Rattus norvegicus; assay: Antiparkinson activity in po dosed rat striatum assessed as L-dopa levels per mg of tissue after 6 hrs
[24] = test system: Rattus norvegicus; assay: Effect on behavioral changes in icv dosed Wistar rat assessed as increase in grooming activity after 3 days by open-field studies; assay type: functional, organism-based
[25] = Plasma concentration in Sprague-Dawley rat after 8 hrs; assay type: ADME, organism-based
Procedure, shortened: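 Male Sprague–Dawley rats given 0.332 mmol/kg orally; plasma L-dopa measured over time, including at 8 h; mean ± SE.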

[26] = test system: Rattus norvegicus; assay: Effect on behavioral changes in icv dosed Wistar rat assessed as increase in spontaneous locomotory activity after 3 days by open-field studies; assay type: functional, organism-based
[27] = test system: Rattus norvegicus; assay: Antiparkinson activity in Wistar rat striatum assessed as L-dopa levels per mg of tissue at 1 umol/kg, icv after 1 week; assay type: functional
Procedure, shortened: (§6)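 Rats dosed icv for 1 week at 1 µmol/kg; striatal L-dopa and dopamine quantified by HPLC with electrochemical detection; three experiments, mean with standard error.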

[28] = test system: Rattus norvegicus; assay: Effect on behavioral changes in icv dosed Wistar rat assessed as increase in rearing episodes after 3 days by open-field studies; assay type: functional, organism-based
[29] = test system: Rattus norvegicus; assay: Antiparkinson activity in Wistar rat striatum assessed as dopamine levels per mg of tissue at 1 umol/kg, icv after 1 week; assay type: functional; procedure, shortened: as §6

SMILES	solubility [1]	half-life [2]	Activity [3]	Activity [4]	MRT [5]	AUMC [6]	AUC [7]	solubility [9]	Activity [10]	log K [11]	half-life [12]	Tmax [13]	Activity [14]	half-life [15]	solubility [16]	Cmax [17]	Activity [18]	solubility [19]	half-life [20]	Activity [21]	other results
COC(=O)[C@H](Cc1ccc(O)c(O)c1)NC(=O)[C@H](CS)NC(=O)[C@@H](CS)NC(C)=O	20 µg/mL (≈ 43.5 µM)	293 h	Active	Active	8.35 h	3608.38 ug/ml.hr'2	432.2 ug/hr.ml	9.08 µg/mL (≈ 19.8 µM)	Active	-0.11	0.93 h	1.55 h	Active	48.5 h	15.1 µg/mL (≈ 32.7 µM)	16310 ng/mL	Active	15 µg/mL (≈ 32.6 µM)	3.39 h	Active	logD [8]: -0.14
COC(=O)[C@H](Cc1ccc(O)c(O)c1)NC(=O)[C@H](CCSC)NC(C)=O (Ac-Met-[Dopa]-OMe)	154 µg/mL (≈ 401 µM)	296 h	Active	Active	7.58 h	12319.3 ug/ml.hr'2	1624.91 ug/hr.ml	174 µg/mL (≈ 453 µM)	Active	-0.22	1.92 h	4.22 h	Active	30.2 h	237 µg/mL (≈ 618 µM)	62870 ng/mL	Active	101 µg/mL (≈ 262 µM)	5.25 h	Active	Activity [22]: Active; Activity [23]: 18 pmol/mg; logD [8]: 0.38; Activity [24]: Active; concentration at 8 h [25]: 53000 ng/mL; Activity [26]: Active; Activity [27]: 4.03 pmol/mg; Activity [28]: Active; Activity [29]: 0.09 pmol/mg
COC(=O)[C@H](CCSC)NC(=O)[C@H](Cc1ccc(O)c(O)c1)NC(C)=O (Ac-[Dopa]-Met-OMe)	256 µg/mL (≈ 665 µM)	292 h	Active	Active	6.96 h	6844.84 ug/ml.hr'2	984.01 ug/hr.ml	101 µg/mL (≈ 262 µM)	Active	-0.25	1.55 h	2.25 h	Active	26.9 h	247 µg/mL (≈ 642 µM)	51070 ng/mL	Active	103 µg/mL (≈ 268 µM)	4.39 h	Active	Activity [22]: Active; Activity [23]: 8 pmol/mg; logD [8]: -0.19; Activity [24]: Active; Activity [26]: Active; Activity [27]: 2.13 pmol/mg; Activity [28]: Active; Activity [29]: 0.22 pmol/mg
N[C@@H](Cc1ccc(O)c(O)c1)C(=O)O [LEVODOPA]	–	–	–	–	8.95 h	1053.92 ug/ml.hr'2	117.73 ug/hr.ml	–	–	–	–	1.03 h	–	–	–	5630 ng/mL	–	–	–	–	Activity [27]: 3.36 pmol/mg; Activity [29]: 0.07 pmol/mg
COC(=O)[C@H](CS)NC(=O)[C@H](Cc1ccc(O)c(O)c1)NC(C)=O (Ac-[Dopa]-Cys-OMe)	147 µg/mL (≈ 414 µM)	291 h	Active	Active	9.52 h	1053.36 ug/ml.hr'2	110.62 ug/hr.ml	159 µg/mL (≈ 447 µM)	Active	-0.26	0.61 h	4.11 h	Active	48 h	152 µg/mL (≈ 426 µM)	6190 ng/mL	Active	154 µg/mL (≈ 431 µM)	1.09 h	Active	–
COC(=O)[C@H](Cc1ccc(O)c(O)c1)NC(=O)[C@H](CS)NC(=O)C(C)(C)S	7.07 µg/mL (≈ 17 µM)	292 h	Active	Active	8.22 h	4056.32 ug/ml.hr'2	493.29 ug/hr.ml	13.5 µg/mL (≈ 32.3 µM)	Active	0.2	1.16 h	6.04 h	Active	21.3 h	3.82 µg/mL (≈ 9.17 µM)	17410 ng/mL	Active	14.3 µg/mL (≈ 34.4 µM)	1.5 h	Active	logD [8]: 0.92
COC(=O)[C@H](Cc1ccc(O)c(O)c1)NC(=O)[C@H](CS)NC(C)=O (Ac-Cys-[Dopa]-OMe)	208 µg/mL (≈ 584 µM)	301 h	Active	Active	9.34 h	1673.2 ug/ml.hr'2	179.06 ug/hr.ml	201 µg/mL (≈ 563 µM)	Active	-0.3	0.78 h	4.05 h	Active	46.2 h	228 µg/mL (≈ 639 µM)	6910 ng/mL	Active	210 µg/mL (≈ 590 µM)	1.16 h	–	–
